Assay results taken from PMC4545405 (ACS chemical biology, 2013).
Like-named read-outs stand apart in the source and are kept apart here.

Key:
PelD = PelD (Pseudomonas aeruginosa, UniProt A0A0H2ZD98); test: DRaCALA / DRaCALA-HTS inhibition of 32P-cdiGMP binding to PelD; conditions: for fraction bound of 32P-cdiGMP to PelD in DRaCALA-HTS: NCC1 library screen, cutoff 3 standard deviations below the average
WspR [1] = molecular target: T1, WspR (Pseudomonas aeruginosa, UniProt Q9HXT9); test: DRaCALA inhibition of 32P-cdiGMP binding to WspR
[2] = system: PDE (RocR, PvrR, FimX) or PilZ (Alg44, PA3353) proteins; test: DRaCALA inhibition of 32P-cdiGMP binding to PDE and PilZ proteins; parameters: species or system P. aeruginosa; conditions: Eb 50 μM
Summary of the method: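 Purified protein was mixed with ³²P-cdiGMP in the presence of 50 μM test compound or DMSO, then spotted on nitrocellulose. Spots were imaged by phosphorimager. Fraction bound = corrected bound-ligand intensity ÷ total spot intensity.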

WspR [3] = molecular target: T1, WspR; test: WspR DGC activity assay by TLC; assay type: biochemical; conditions: for DGC activity of wild-type WspR (inhibition): 50 μM; for WspR activity after DTT treatment of preincubated WspR: with DTT
[4] = system: WspR with C49A substitution; test: DGC activity assay of C49A WspR; assay type: biochemical, Pseudomonas aeruginosa; conditions: 50 μM
Summary of the method: (§1)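 Purified WspR point mutants (C49A, C240A, or AxxA at the RxxD I-site), expressed from cloned alleles. Diguanylate cyclase activity measured by thin-layer chromatography (TLC) with test compound or cdiGMP at 50 μM, against a DMSO control. Compounds were dissolved in DMSO.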

[5] = system: WspR with C240A substitution; test: DGC activity assay of C240A WspR; assay type: biochemical, Pseudomonas aeruginosa; conditions: 50 μM
Summary of the method: as §1

[6] = system: AxxA WspR (RxxD I-site abolished); test: DGC activity assay of AxxA WspR; assay type: biochemical, Pseudomonas aeruginosa; conditions: 50 μM
Summary of the method: as §1

P. aeruginosa PA14 = test: Growth curves; assay type: cell-based, Pseudomonas aeruginosa; conditions: 50 μM, LB, 37 °C, 16 hours, vs DMSO
Summary of the method: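 P. aeruginosa PA14 grown overnight in LB at 37 °C with shaking, then subcultured in LB with 50 μM test compound or 2% DMSO alone. Grown with shaking at 37 °C for 16 h. A600 read every 5 minutes.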

[7] = system: P. aeruginosa PA14 overexpressing DGCs; test: Swim motility assay of PA14 overexpressing DGCs; assay type: cell-based, Pseudomonas aeruginosa; conditions: for change in swimming motility compared to the DMSO control: PA14 overexpressing PA0847, IPTG; for change in swimming motility compared to the DMSO control / increase in swimming diameter compared to the DMSO control: 50 μM
PA14 pMMB-WspR = test: Crystal violet pellicle assay, DGC-dependent biofilm formation; assay type: cell-based, Pseudomonas aeruginosa; conditions: IPTG-induced WspR, static incubation 30 °C, 16 hours
PA14 ΔretS = test: Crystal violet pellicle assay, DGC-independent biofilm formation; assay type: cell-based, Pseudomonas aeruginosa
Alg44 = Alg44 (Pseudomonas aeruginosa, UniProt Q9HY69); test: DRaCALA / DRaCALA-HTS binding of 32P-cdiGMP to Alg44; conditions: for Kd: Kd of Alg44 binding to 32P-cdiGMP
[8] = PA14 overexpressing PA1107, IPTG
[9] = PA14 overexpressing PA1120, IPTG
[10] = PA14 overexpressing PA1727, IPTG

Alg44, sequence (Q9HY69 whole entry): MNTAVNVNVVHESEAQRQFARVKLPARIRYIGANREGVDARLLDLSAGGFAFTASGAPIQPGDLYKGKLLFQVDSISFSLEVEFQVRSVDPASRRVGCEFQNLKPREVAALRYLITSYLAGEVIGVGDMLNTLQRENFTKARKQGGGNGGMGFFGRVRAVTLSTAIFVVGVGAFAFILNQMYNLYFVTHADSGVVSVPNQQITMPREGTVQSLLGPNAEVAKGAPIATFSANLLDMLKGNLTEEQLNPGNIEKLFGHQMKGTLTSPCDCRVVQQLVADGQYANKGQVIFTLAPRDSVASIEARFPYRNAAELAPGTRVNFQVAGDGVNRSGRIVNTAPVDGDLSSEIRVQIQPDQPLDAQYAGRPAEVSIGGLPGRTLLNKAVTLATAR

| SMILES | fraction bound of 32P-cdiGMP to PelD in DRaCALA-HTS (PelD) | reduction of 32P-cdiGMP binding to PDE or PilZ proteins [2] | DGC activity of wild-type WspR (inhibition) (WspR [3]) | WspR activity after DTT treatment of preincubated WspR (WspR [3]) | DGC activity of C49A WspR (inhibition) [4] | DGC activity of C240A WspR (inhibition) [5] | DGC activity of AxxA WspR (inhibition) [6] | growth of P. aeruginosa PA14 (P. aeruginosa PA14) | change in swimming motility compared to the DMSO control [7] | increase in swimming diameter compared to the DMSO control [7, 8] [fold] | increase in swimming diameter compared to the DMSO control [7, 9] [fold] | increase in swimming diameter compared to the DMSO control [7, 10] [fold] | increase in swimming diameter compared to the DMSO control ([7]; PA14 overexpressing WspR, IPTG) [fold] | reduction of biofilm formation compared to the DMSO control (PA14 pMMB-WspR) | DGC-independent biofilm formation (PA14 ΔretS) | further results |
| --- | --- | --- | --- | --- | --- | --- | --- | --- | --- | --- | --- | --- | --- | --- | --- | --- |
| O=c1c2ccccc2[se]n1-c1ccccc1 [Eb, ebselen] | below the positive cutoff of 3 standard deviations below the average | ≤ 25% | inhibited | returned WspR activity to the level of the DMSO control | still susceptible to inhibition | completely refractory | no longer inhibited | No difference in growth | no change in swimming motility | 3.4 | 2.5 | 1.1 | 2 | ~ 40% | Neither Eb nor EbO reduced biofilm formation | IC50 (PelD): 5 ± 2 µM; inhibition at 50 µM (PelD; read-out: reduction of cdiGMP binding to PelD): 80%; IC50 (WspR [1]): 13.6 ± 0.5 µM; inhibition at 50 µM (WspR [1]; read-out: reduction of cdiGMP binding to WspR): 90%; inhibition at 50 µM (WspR [3]; read-out: reduction of WspR activity (velocity)): 87%; WspR velocity at varying substrate and Eb concentrations (WspR [3]; varying substrate concentrations): reduced WspR velocity in a concentration dependent manner |
| O=C1c2ccccc2[Se](=O)N1c1ccccc1 (centres unmarked) [EbO, ebselen oxide] |  | did not reduce | inhibited | returned WspR activity to the level of the DMSO control | still susceptible to inhibition | completely refractory | no longer inhibited | No difference in growth | no change in swimming motility | 4 | 3.4 | 1.3 | 2.5 | ~ 40% | Neither Eb nor EbO reduced biofilm formation | reduction of cdiGMP binding to PelD (PelD; compared to the DMSO control, Eb 50 μM): ~ 60%; IC50 (PelD; read-out: IC50 for PelD (inhibition of cdiGMP binding), DRaCALA): 5 ± 2 µM; IC50 for WspR (inhibition of cdiGMP binding) (WspR [1]; DRaCALA): did not show inhibition; reduction of cdiGMP binding to WspR (WspR [1]; compared to the DMSO control, Eb 50 μM, no preincubation): ~ 30%; reduction of 32P-cdiGMP binding to WspR after preincubation (WspR [1]; preincubation of WspR for 30 minutes before addition of 32P-cdiGMP): 86%; reduction of WspR activity (velocity) (WspR [3]; 10 μM GTP, inhibitor 50 μM): 87%; reversal of cdiGMP-mediated repression of swimming, concentration dependence ([7]; PA14 overexpressing PA3702, IPTG, different concentrations): at a lower concentration |
| Nc1nc2c(ncn2[C@@H]2O[C@@H]3COP(=O)(O)O[C@H]4[C@@H](O)[C@H](n5cnc6c(=O)[nH]c(N)nc65)O[C@@H]4COP(=O)(O)O[C@H]3[C@H]2O)c(=O)[nH]1 [cdiGMP, cyclic-di-GMP] | no binding was observed |  | inhibited |  | still susceptible to inhibition | inhibited | no longer inhibited |  |  |  |  |  |  |  |  | average fraction bound of 32P-cdiGMP to Alg44 with cdiGMP competitor (Alg44; 384-well plate, 25 μM unlabeled cdiGMP): 0.007±0.005; Kd (Alg44; 384 well format, HTS-DRaCALA): 0.239 ± 0.007 µM; Kd (Alg44; fraction bound in individual reaction mixtures): 0.38 ± 0.02 µM |
